Most compounds without a hit are left out; they make up all but 1.8% or so of the library.
LMPTP inh = blocks human LMPTP phosphatase | P24666 | recombinant LMPTP-A, OMFP fluorogenic substrate, fluorescence intensity | inhibition, % at 20 µM | 0.22% of 360,000 active | AID 651560;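 active = compounds that cut the enzyme signal by at least half of the control window in the single-dose screen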
Target sequence (P24666 whole entry, looked up): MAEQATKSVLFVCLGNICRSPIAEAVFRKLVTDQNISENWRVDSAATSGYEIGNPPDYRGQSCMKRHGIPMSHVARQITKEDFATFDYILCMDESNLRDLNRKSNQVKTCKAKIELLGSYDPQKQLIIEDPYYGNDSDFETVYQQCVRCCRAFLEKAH
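material = LMPTP-A | quantity = 0.625 nM enzyme | reagent = OMFP substrate, 400 µM final | buffer or medium = Bis-Tris pH 6.0, DTT, detergent | detection = endpoint fluorescence intensity from OMFP dephosphorylation | dosing = single 20 µM dose | read-out basis = % inhibition relative to no-enzyme and uninhibited control wells | control set = no-enzyme and uninhibited controls | timing = 50 min at room temperature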
HKDC1 inhibitor = HKDC1 (human) hexokinase inhibition | Q2TB90 | recombinant HKDC1, G6PDH/diaphorase resazurin coupled fluorescence | inhibition, % at 20 µM | 0.16% of 340,000 active;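 active = inhibition above about 35% when tested at 20 µM, limit read from the data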
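Test system: recombinant HKDC1 (HK5) hexokinase enzyme, produced in-house; Amount: enzyme 5 µg/mL final; Buffer or medium: Tris pH 8.0 buffer with MgCl2, Tween-20, BSA, BME; Reagent: glucose and ATP substrates; Doses: 20 µM test compound, 1% DMSO; Incubation: 90 min reaction incubation at room temperature, dark; Detection: resorufin fluorescence at 613 nm.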
DNMT1 inh = DNMT1 (human) enzyme inhibition; inhibition (reported as % activation of signal), % at 10 µM; P26358; AID 588458; 0.83% of 360,000 active; DNMT1 molecular beacon, Hinp1I cleavage, fluorescence; in the data active = inhibition above about 50%
SUMO1 PPI mod = alters human SUMO1 binding to SIM partners | inhibition, % at 20 µM | AID 602429 | SUMO1 binding to a labelled peptide, TR-FRET, 1 h | 0.33% of 360,000 active; in the data active = inhibition above about 37%
Target sequence (P63165 whole entry, looked up): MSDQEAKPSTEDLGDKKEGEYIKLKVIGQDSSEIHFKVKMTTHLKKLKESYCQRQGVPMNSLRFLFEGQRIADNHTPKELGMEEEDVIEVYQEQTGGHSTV
STEP block = STEP (human) phosphatase inhibition. inhibition, % at 20 µM. recombinant STEP, OMFP fluorogenic substrate, fluorescence. 0.25% of 360,000 active. AID 588621. P54829;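 active = inhibition at 20 µM, scaled per plate between control wells, above about 37%, limit read from the data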
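medium = Bis-Tris buffer pH 6.0, 2.5 mM DTT, 0.005% Tween 20 | test system = STEP (striatal-enriched tyrosine phosphatase) enzyme, cell-free | measure = normalized % inhibition | compound dosing = 20 µM, 1% DMSO | also added = 25 µM OMFP | schedule = reaction 20 min, ambient temperature | measured by = fluorescence read at 480 nm ex / 540 nm em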
Scp1 inh = blocks human Scp-1 phosphatase activity; Q9GZU7; inhibition, % at 20 µM; 0.88% of 340,000 active; Recombinant Scp1, phosphopeptide, malachite green phosphate absorbance;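 active = inhibition above about 50% at 20 µM, limit read from the data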
Target sequence (Q9GZU7 76-261 limits assumed): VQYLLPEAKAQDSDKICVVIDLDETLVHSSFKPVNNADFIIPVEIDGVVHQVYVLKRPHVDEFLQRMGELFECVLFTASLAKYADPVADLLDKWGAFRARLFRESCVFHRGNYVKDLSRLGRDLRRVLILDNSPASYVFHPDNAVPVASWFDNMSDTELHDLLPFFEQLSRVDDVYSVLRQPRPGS
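Test system: SCP-1 phosphatase catalytic domain, residues 76-261 | Compound dosing: One concentration, 20 µM, with 1.0% DMSO | Schedule: 45 min room-temperature reaction, 5 min colour, 30 min stabiliser | Detection: Absorbance at 630 nm | Read-out basis: % inhibition of SCP-1 phosphate liberation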
DNMT1 interf DR = shows spectral interference in the DNMT1 beacon assay | shares compounds with DNMT1 inh | molecular beacon fluorescence, spectral interference counter-screen | IC50, µM | 200 tested, under 10 active | AID 602382; call rule not given here
DNMT1 confirm = confirmation of human DNMT1 inhibitors | shares compounds with DNMT1 inh | DNMT1 molecular beacon HinP1I cleavage, fluorescence | inhibition, % at 10 µM | 8% of 2,300 active;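 active = average inhibition of at least 30% in the single-concentration confirmation test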
Beacon interf = beacon fluorescence artifact counter-screen | shares compounds with DNMT1 inh | DNMT1 molecular beacon spectral interference counterscreen, fluorescence 485/520 | activation (fluorescence interference), % at 10 µM | 1% of 2,300 active | AID 602387;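 active = activation of at least 30% at 10 µM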;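 also: DNMT1 catalytic domain with a HinP1I cleavage step and a FAM/dabcyl DNA beacon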
Each line names hits and unclear results; the compound was inactive in the other large screens (follow-up assays come after a bar, where shown).

O=C(COc1ccccc1)Nc1cc(NC(=O)COc2ccccc2)cc(C(=O)O)c1	none
O=C1CCC/C(=N/NC(=O)C2CCN(S(=O)(=O)c3cccs3)CC2)C1	DNMT1 inh 71 | DNMT1 confirm inactive | Beacon interf inactive
COc1ccc(-c2cc3c(c4c2ccn4C)C2CCC3C2)cc1OC (centres undefined)	none (no result: HKDC1 inhibitor, Scp1 inh)
CC(=O)NC(c1ccccc1)c1nc(/C=C/c2ccccc2)cs1 (centres undefined)	none (no result: HKDC1 inhibitor, Scp1 inh)
COc1ccc(Cc2c(-c3ccco3)nc3ccc(Cl)cn23)c(C)c1	DNMT1 inh 84 (no result: HKDC1 inhibitor, Scp1 inh) | DNMT1 confirm inactive | Beacon interf inactive
COc1ccc(-c2csc3nc(-c4ccc(C)cc4)oc(=O)c23)cc1OC	DNMT1 inh 85 | DNMT1 confirm inactive | Beacon interf inactive
CCOc1ccccc1NC(=O)CCS(=O)(=O)c1ccc(OC)cc1	none
C[C@H](CO)N1C[C@H](C)[C@@H](CN(C)S(=O)(=O)c2ccccc2)Oc2ccc(NC(=O)c3ccncc3)cc2C1=O	none
O=C(O)c1ccccc1C1=Nc2ccc(O)cc2Oc2cc(O)ccc21	DNMT1 inh 55 | DNMT1 confirm 39 | Beacon interf 45
CNC[C@@H]1OCc2cnnn2CCCC(=O)N([C@H](C)CO)C[C@H]1C	none (no result: HKDC1 inhibitor, Scp1 inh)
C(=N\n1c2ccccc2c2ccccc21)/c1ccccc1	none
O=C(COC(=O)Cc1ccsc1)NCc1ccccc1	DNMT1 inh 74 | DNMT1 confirm inactive | Beacon interf inactive
CCCc1cc(=O)oc2c(C)c(OCC(=O)c3ccc(N4CCCC4)cc3)ccc12	DNMT1 inh 57 | DNMT1 confirm inactive | Beacon interf inactive
CCN(CC)c1ccc(S(=O)(=O)N2CCOCC2)cc1NC(=O)CN1CCN(Cc2ccccc2)CC1	DNMT1 inh 58 | DNMT1 confirm inactive | Beacon interf inactive
O=C(CCCN1C(=O)/C(=C/c2cccs2)SC1=S)Nc1cc([N+](=O)[O-])ccc1O	none
COc1cc2c(cc1NC(=O)CSc1nnnn1-c1ccccc1)oc1ccccc12	DNMT1 inh 52 | DNMT1 confirm inactive | Beacon interf inactive
CCN(CC)C(=O)COC(=O)c1cc(-c2ccco2)nc2ccccc12	DNMT1 inh 73, Scp1 inh 82 | DNMT1 confirm inactive | Beacon interf inactive
N#CCCN(C(=O)COC(=O)COc1ccccc1Cc1ccccc1)c1ccccc1	DNMT1 inh 60 | DNMT1 confirm inactive | Beacon interf inactive
COc1ccccc1C(=O)Nc1sc2c(c1C(=O)NCc1ccco1)CCCC2	DNMT1 inh 51 | DNMT1 confirm inactive | Beacon interf inactive
O=C1C=C(C#Cc2ccc(Oc3ccccc3)cc2)C[C@@H](c2ccc(F)cc2)C1	none (no result: HKDC1 inhibitor, Scp1 inh)
Cc1cc(C)c2nc(N3C(=O)C(O)=C(C(=O)c4ccco4)C3c3ccco3)sc2c1 (centres undefined)	DNMT1 inh 58, Scp1 inh 52 | DNMT1 confirm inactive | Beacon interf inactive
O=C(O)/C(=C\c1ccc(Cl)c([N+](=O)[O-])c1)c1ccc(S(=O)(=O)N2CCCCC2)s1	none
COc1ccc2sc3c(=O)[nH]c4ccccc4c3c2c1	DNMT1 inh 58 | DNMT1 confirm inactive | Beacon interf inactive
CNC(=S)N/N=C/c1c2ccccc2c(Cl)c2ccccc12	none
CCc1nn(CC(=O)NC(C)CCc2ccccc2)c(=O)c2cc3cc(F)ccc3n12 (centres undefined)	DNMT1 inh 53 | DNMT1 confirm inactive | Beacon interf inactive
O=C(c1ccccc1)n1c2ccccc2c(=O)n1-c1ccccc1CCl	none (no result: HKDC1 inhibitor, Scp1 inh)
Cn1nc(C(C)(C)C)cc1C(=O)N1CCCCC1c1cc(C(=O)Nc2ccc(F)c(Cl)c2)no1 (centres undefined)	none (no result: HKDC1 inhibitor, Scp1 inh)
CC(C)CC1NC(=O)N(CC(=O)Nc2ccc3c(c2)OCCO3)C1=O (centres undefined)	none
CN(C)CCOc1nc(-c2ccccc2)nc2c1oc1ccccc12	DNMT1 inh 65 | DNMT1 interf DR inactive | DNMT1 confirm 57 | Beacon interf inactive
COc1ccc(NC(=O)Cc2ccc(C)cc2)c([N+](=O)[O-])c1	none
COc1ccc(C2CC(c3cccc([N+](=O)[O-])c3)=NN2/C(C)=C/C(C)=O)cc1 (centres undefined)	DNMT1 inh 57 (no result: HKDC1 inhibitor, Scp1 inh) | DNMT1 confirm inactive | Beacon interf inactive
COc1ccc(-c2ccc3c(c2)C2CC3CCN2)cc1 (centres undefined)	none
Cc1cc(Br)cn2c(Cc3ccsc3)c(-c3ccco3)nc12	DNMT1 inh 52 (no result: HKDC1 inhibitor, Scp1 inh) | DNMT1 confirm inactive | Beacon interf inactive
COc1ccc(C)cc1NC(=O)NC1CC(=O)N(c2ccc3c(c2)OCCO3)C1 (centres undefined)	none (no result: HKDC1 inhibitor, Scp1 inh)
Cc1ccc(S(=O)(=O)N2CCC(=O)c3ccccc32)cc1	none (no result: HKDC1 inhibitor, Scp1 inh)
O=c1oc2c(O)cccc2cc1-c1nc2ccccc2[nH]1	LMPTP inh 66, DNMT1 inh 63 | DNMT1 confirm inactive | Beacon interf inactive
COc1ccc(-c2nc3ncccc3n2O)cc1	none
COC(=O)C1(C(=O)OC)c2ccccc2N(S(=O)(=O)c2ccc(C)cc2)C1CC(=O)c1ccccc1 (centres undefined)	none (no result: HKDC1 inhibitor, DNMT1 inh, STEP block, Scp1 inh)
O=C(CC1Oc2ccccc2NC1=O)NC1CC1 (centres undefined)	DNMT1 inh 97 (no result: HKDC1 inhibitor, Scp1 inh) | DNMT1 confirm inactive | Beacon interf inactive
C(=C\c1ccco1)/C1=NN(c2ccccc2)C(c2ccco2)C1 (centres undefined)	none
O=C(CSc1nnc(SCc2ccccc2)s1)N/N=C/C=C/c1ccco1	DNMT1 inh 98, Scp1 inh 83 | DNMT1 confirm inactive | Beacon interf inactive
CCOC(=O)C1CCCN(C(=O)c2cc3c(=O)n4ccccc4nc3s2)C1 (centres undefined)	DNMT1 inh 87 | DNMT1 confirm inactive | Beacon interf inactive
O=C(c1cc(-c2ccco2)nc2ccccc12)N1CCCC(C(F)(F)F)C1 (centres undefined)	DNMT1 inh 66 | DNMT1 confirm inactive | Beacon interf inactive
CC(=O)Nc1ccc(S(=O)(=O)NCC(CCC(=O)O)C(F)(F)F)cc1 (centres undefined)	DNMT1 inh 60 | DNMT1 confirm inactive | Beacon interf inactive

High-throughput results from PubChem BioAssay.
